1 compound from ChEMBL document CHEMBL3734686, “Synthesis, Photophysical Properties, and Biological Evaluation of trans-Bisthioglycosylated Tetrakis(fluorophenyl)chlorin for Photodynamic Therapy” (J Med Chem, 2015) can be followed below.

Calls of active or inactive are those of the source.

Data set [1] in a line: Drug uptake in BALB/c mouse large intestine implanted with mouse 4T1 cells assessed per gram of tissue at 0.18 mg/kg, ip after 72 hrs by HPLC-based fluorescence analysis. The format is ADME, organism-based. The settings on record: in vivo. A digest of the protocol:
(§1)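 Female BALB/c mice bearing 4T1 thigh tumours received an i.p. dose in ethanol/PEG400/H2O (2/3/5) with 0.1% DMSO, or in saline, and were kept dark until killed. Tissues were weighed (100 mg), homogenised in CH3OH/DMSO/H2O (32/8/1) and centrifuged twice at 2300×g at 4°C. Supernatants were analysed by HPLC with fluorescence detection (λex 404/λem 654 nm or λex 400/λem 666 nm). n = 3 per time point.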

Data set [2] deals with 4T1. The experiment in a line: Antiangiogenic activity against mouse 4T1 cells implanted in BALB/c mouse at 0.045 mg/kg, ip administered for 48 hrs followed by irradiation at 48 J/cm2 measured after 6 days by hematoxylin/eosin-staining based microscopic analysis. The format is functional, organism-based. A digest of the protocol: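 4T1 cells (1 × 10^6 in HBSS) were implanted in the left rear thigh of female BALB/c mice. At 48 h after i.p. dosing at 31.25 nmol·kg−1 in ethanol/PEG400/H2O (2/3/5) with 0.1% DMSO, the tumour was irradiated with a 100-W halogen lamp (λ > 500 nm, 48 J·cm−2). Skin with tumour was taken 6 days later, fixed in 4% paraformaldehyde, paraffin-embedded, cut into 7-µm sections, H&E-stained and examined by light microscopy.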

Data set [3] deals with 4T1. The experiment in a line: Potency index, ratio of compound antitumor activity to mono-L-aspartyl chlorin e6 antitumor activity against mouse 4T1 cells implanted in ip dosed BALB/c mouse. It is filed as functional.
Data set [4] can be described thus: Induction of reactive oxygen generation assessed as quantum yield of hydrogen peroxide generation in O2 saturated PBS containing 1% DMSO under photoirradiation by spectrometry relative to control hematoporphyrin. The format is physicochemical. The following applies: buffer. A digest of the protocol:
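Photosensitizer (1.00 µM) with HPF (2.00 µM) in PBS containing 1% DMSO, oxygenated 1 min, irradiated with 100-W halogen lamp through λ>500 nm cutoff filter at 37°C; hematoporphyrin as reference.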

The nature of data set [5]: Photocytotoxicity against mouse B16-F1 cells assessed as cell survival preincubated for 24 hrs followed by irradiation at 16 J/cm2 measured at 24 hrs by WST-8 assay. It is filed as functional, cell-based. The following applies: B16-F1, light or radiation study. A digest of the protocol:
(§2)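 Cells (5 × 10^3/well) in DMEM with 10% FCS, 24 h at 37°C, 5% CO2; photosensitizer 1–50000 nM (1% DMSO final) for 24 h, washed, fresh medium. Irradiated with 100-W halogen lamp through λ>500 nm or λ>600 nm cutoff filter to 16 J·cm−2; WST-8 absorbance at 450 nm 24 h later, survival normalized to no-drug wells.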
A general note: Tetrazolium dyes change colour on reduction, which living cells bring about.

The nature of data set [6]: Photocytotoxicity against rat RGK1 cells assessed as cell survival preincubated for 24 hrs followed by irradiation at 16 J/cm2 measured at 24 hrs by WST-8 assay. The format is functional, cell-based. The settings on record: RGK1, light or radiation study. A digest of the protocol: as §2
Another data set deals with T98G. The data set is described as follows: Photocytotoxicity against human T98G cells assessed as cell survival preincubated for 24 hrs followed by irradiation at 16 J/cm2 measured at 24 hrs by WST-8 assay. It is filed as functional, cell-based. The settings on record: light or radiation study. A digest of the protocol:
as §2

A short description of data set [7]: Drug uptake in mitochondria of human Hela cells at 0.5 uM preincubated for 24 hrs followed by MitoTracker Green FM addition for 30 mins by CSLM analysis. The format is ADME. The settings on record: 0.5 h. A digest of the protocol:
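HeLa cells (1 × 10^4) plated 24 h, incubated 24 h with 0.5 µM final photosensitizer (1% DMSO), washed, stained 30 min with 250 nM MitoTracker Green FM in HBSS at 37°C, fixed in 4% paraformaldehyde. Confocal imaging: red λex 488/λem 650 nm; green λex 488/λem 505–530 nm.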

Data set [8] concerns Lung. The experiment in a line: Drug uptake in BALB/c mouse lung implanted with mouse 4T1 cells assessed per gram of tissue at 0.18 mg/kg, ip after 6 hrs by HPLC-based fluorescence analysis. The format is ADME, organism-based. The settings on record: in vivo. A digest of the protocol:
as §1

The subject of data set [9] is Stomach. The experiment in a line: Drug uptake in BALB/c mouse stomach implanted with mouse 4T1 cells assessed per gram of tissue at 0.18 mg/kg, ip after 6 hrs by HPLC-based fluorescence analysis. The format is ADME, organism-based. The settings on record: in vivo. The method, boiled down: (§3)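 Female BALB/c mice with 4T1 cells (1 × 10^6 in HBSS) implanted in left rear thigh; single i.p. dose, 7 in ethanol/PEG400/H2O (2/3/5) with 0.1% DMSO, mono-L-aspartyl chlorin e6 in saline; kept dark until sacrifice. Tissues washed, frozen, homogenized in CH3OH/DMSO/H2O (32/8/1), centrifuged 2300×g; supernatant analysed by HPLC with fluorescence detection; three animals per time point.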

Another data set has as its system Liver. The experiment in a line: Drug uptake in BALB/c mouse liver implanted with mouse 4T1 cells assessed per gram of tissue at 0.18 mg/kg, ip after 6 hrs by HPLC-based fluorescence analysis. The format is ADME, organism-based. The following applies: in vivo. A digest of the protocol:
as §1

A short description of data set [10]: Drug uptake in BALB/c mouse large intestine implanted with mouse 4T1 cells assessed per gram of tissue at 0.18 mg/kg, ip after 6 hrs by HPLC-based fluorescence analysis. The format is ADME, organism-based. The following applies: in vivo. A digest of the protocol:
as §1

For data set [11], the system named is Kidney. The experiment in a line: Drug uptake in BALB/c mouse kidney implanted with mouse 4T1 cells assessed per gram of tissue at 0.18 mg/kg, ip after 6 hrs by HPLC-based fluorescence analysis. The following applies: in vivo. The format is ADME, organism-based. The method, boiled down:
as §1

Data set [12] deals with Stomach. The experiment in a line: Drug uptake in BALB/c mouse stomach implanted with mouse 4T1 cells assessed per gram of tissue at 0.18 mg/kg, ip after 12 hrs by HPLC-based fluorescence analysis. It is filed as ADME, organism-based. The settings on record: in vivo. A digest of the protocol: as §3
Data set [13] concerns Kidney. The data set is described as follows: Drug uptake in BALB/c mouse kidney implanted with mouse 4T1 cells assessed per gram of tissue at 0.18 mg/kg, ip after 12 hrs by HPLC-based fluorescence analysis. The following applies: in vivo. It is filed as ADME, organism-based. A digest of the protocol:
as §1

Data set [14] concerns Urinary bladder. The data set is described as follows: Drug uptake in BALB/c mouse bladder implanted with mouse 4T1 cells assessed per gram of tissue at 0.18 mg/kg, ip after 12 hrs by HPLC-based fluorescence analysis. The format is ADME, organism-based. The settings on record: in vivo. A digest of the protocol: as §1
Data set [15] deals with Lung. The experiment in a line: Drug uptake in BALB/c mouse lung implanted with mouse 4T1 cells assessed per gram of tissue at 0.18 mg/kg, ip after 24 hrs by HPLC-based fluorescence analysis. It is filed as ADME, organism-based. The settings on record: in vivo. The method, boiled down: as §1
The nature of data set [16]: Drug uptake in BALB/c mouse small intestine implanted with mouse 4T1 cells assessed per gram of tissue at 0.18 mg/kg, ip after 24 hrs by HPLC-based fluorescence analysis. It is filed as ADME, organism-based. The settings on record: in vivo. The method, boiled down: as §3
For data set [17], the system named is Urinary bladder. The experiment in a line: Drug uptake in BALB/c mouse bladder implanted with mouse 4T1 cells assessed per gram of tissue at 0.18 mg/kg, ip after 24 hrs by HPLC-based fluorescence analysis. The format is ADME, organism-based. The settings on record: in vivo. A digest of the protocol:
as §1

The test system of the next data set is Zone of skin. The data set is described as follows: Drug uptake in BALB/c mouse skin implanted with mouse 4T1 cells assessed per gram of tissue at 0.18 mg/kg, ip after 24 hrs by HPLC-based fluorescence analysis. It is filed as ADME, organism-based. The following applies: in vivo. The method, boiled down:
as §3

For data set [18], the system named is 4T1. The experiment in a line: Drug uptake in mouse 4T1 cells implanted in BALB/c mouse assessed per gram of tissue at 0.18 mg/kg, ip after 24 hrs by HPLC-based fluorescence analysis. The following applies: in vivo. It is filed as ADME, organism-based. A digest of the protocol: as §3
A short description of data set [19]: Drug uptake in BALB/c mouse large intestine implanted with mouse 4T1 cells assessed per gram of tissue at 0.18 mg/kg, ip after 48 hrs by HPLC-based fluorescence analysis. The format is ADME, organism-based. The following applies: in vivo. The method, boiled down: as §1
Data set [20] is described as follows: Ratio of drug level in tumor to skin in BALB/c mouse implanted with mouse 4T1 cells ip after 24 hrs. The following applies: in vivo.

Usually EC50 stands for the concentration giving half of the maximal effect. Turning to `CN1CC2C3=N/C(=C(/c4c(F)c(F)c(S[C@@H]5O[C@H](CO)[C@@H](O)[C@H](O)[C@H]5O)c(F)c4F)C4=N/C(=C(/c5c(F)c(F)c(F)c(F)c5F)c5ccc([nH]5)/C(c5c(F)c(F)c(S[C@@H]6O[C@H](CO)[C@@H](O)[C@H](O)[C@H]6O)c(F)c5F)=C5/C=CC(=N5)C3c3c(F)c(F)c(F)c(F)c3F)C=C4)C2C1` (stereo partly drawn), the Drug uptake is 7 ng/g in [1]; “Active” in [7]; 70 ng/g in the data set on Lung [8]; 48 ng/g in the data set with Stomach [9]; 109 ng/g in the data set on Liver; 80 ng in data set [10]. Moreover, the Drug uptake in the data set on Kidney [11] is 38 ng; with Stomach [12] it was 20 ng/g; with Kidney [13], 25 ng; in the data set on Urinary bladder [14], 95 ng/g; in the data set with Lung [15], 29 ng/g; in data set [16], 39 ng/g. Further, the Drug uptake with Urinary bladder [17] turned out to be 77 ng; in the data set on Zone of skin, 0 ng; in the data set on 4T1 [18] it was 3 ng; in data set [19], 17 ng/g. In the data set on 4T1 [2], the outcome was Active. Also, the Ratio amounted to 250 with 4T1 [3], 0.18 in data set [4] and 60 in data set [20]. The EC50 was found to be 0.5 nM in data set [5], 1 nM in data set [6] and 0.5 nM in the data set on T98G.
